From ChEMBL document CHEMBL4196224, “Novel Hypoxia-Inducible Factor 1α (HIF-1α) Inhibitors for Angiogenesis-Related Ocular Diseases: Discovery of a Novel Scaffold via Ring-Truncation Strategy” (J Med Chem, 2018)
Activity calls are given as the source filed them.

Tests used:
[1] = molecular target: T1, Hypoxia-inducible factor 1-alpha (Homo sapiens, UniProt Q16665); assay: Inhibition of HIF-1alpha in human HRE-A549 cells pre-incubated for 1 hr before exposure to hypoxia for 24 hrs by HRE-luciferase reporter gene assay; assay type: cell-based
How it was run: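 A549 cells stably carrying an HRE-luciferase reporter (G418 600 μg/mL selection), kept in DMEM/10% FBS and grown to 80-90% confluence. Serum withdrawn overnight, compound added 1 h before 24 h hypoxia (1% O2, 5% CO2, 94% N2, 37 °C). Luciferase read by luminometer. IC50 is the mean of three independent experiments with standard error.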
Target sequence in this assay (Q16665 whole entry): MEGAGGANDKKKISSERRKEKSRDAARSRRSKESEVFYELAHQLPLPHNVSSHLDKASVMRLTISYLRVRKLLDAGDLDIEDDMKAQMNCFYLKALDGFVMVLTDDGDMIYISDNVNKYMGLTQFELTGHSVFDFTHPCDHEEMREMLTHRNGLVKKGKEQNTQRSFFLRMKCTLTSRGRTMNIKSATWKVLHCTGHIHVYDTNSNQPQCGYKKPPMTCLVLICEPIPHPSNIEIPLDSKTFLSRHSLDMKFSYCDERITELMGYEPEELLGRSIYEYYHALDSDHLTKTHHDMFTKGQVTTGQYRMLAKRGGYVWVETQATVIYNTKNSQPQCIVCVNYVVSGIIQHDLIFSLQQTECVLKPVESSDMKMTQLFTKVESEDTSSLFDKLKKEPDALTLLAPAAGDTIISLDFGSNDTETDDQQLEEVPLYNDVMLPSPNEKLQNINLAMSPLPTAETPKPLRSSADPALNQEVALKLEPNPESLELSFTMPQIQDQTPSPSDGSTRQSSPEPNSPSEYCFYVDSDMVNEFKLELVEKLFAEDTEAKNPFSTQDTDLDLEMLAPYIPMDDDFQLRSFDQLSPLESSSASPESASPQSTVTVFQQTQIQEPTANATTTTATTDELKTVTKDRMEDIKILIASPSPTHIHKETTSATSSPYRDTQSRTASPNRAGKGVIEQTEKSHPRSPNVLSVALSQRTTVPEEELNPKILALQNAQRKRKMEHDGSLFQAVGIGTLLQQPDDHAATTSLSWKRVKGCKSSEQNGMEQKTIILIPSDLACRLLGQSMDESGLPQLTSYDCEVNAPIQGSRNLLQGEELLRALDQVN

Mus musculus [2] = assay: Suppression of hypoxia-mediated retinal neovascularization in mouse model of oxygen-induced retinopathy assessed as reduction in retinal neovascular tufts at 100 nM dosed via intravitreal route; assay type: functional, organism-based
How it was run: (§1)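 Newborn mice held in 75% ± 0.5% O2 from P7 to P12. Intravitreal injection of compound or PBS at P14 (n = 6). Retinas whole-mounted at P17 and stained with isolectin B4-594. Neovascular tuft area per retina measured by image analysis; mean ± SEM.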

Mus musculus [3] = assay: Suppression of hypoxia-mediated retinal neovascularization in mouse model of oxygen-induced retinopathy assessed as reduction in retinal neovascular tufts at 1 uM dosed via intravitreal route; assay type: functional, organism-based; how it was run: as §1
[4] = Aqueous solubility of the compound in DPBS incubated for 24 hrs by LC/MS/MS method relative to SH-1242; assay type: physicochemical; conditions: buffer
HUVEC [5] = assay: Antiangiogenic activity in HUVEC exposed to human HeLa cells derived conditioned media assessed as inhibition of hypoxia-induced cell tube formation at 100 nM incubated for 20 hrs; assay type: functional, cell-based
How it was run: (§2)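 Conditioned medium from RPE or HeLa cells grown in M199 with 1% FBS under hypoxia ± compound, passed through a 3 kDa cut-off filter. Proliferation: 5 x 10^3 endothelial cells on gelatin, 24 h, then CM 24 h; [3H]-thymidine incorporation, DNA solubilized in 0.2 N NaOH/0.1% SDS, scintillation counting. Migration: 1 x 10^5 cells in Transwell upper well over CM, 4 h, H&E stain, migrated cells counted. Tube formation: 2 x 10^5 cells on Matrigel in CM, 20 h, tube length measured in 5 random fields (x100).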

HUVEC [6] = assay: Antiangiogenic activity in HUVEC exposed to human HeLa cells derived conditioned media assessed as inhibition of hypoxia-induced [3H]-thymidine incorporation at 100 nM incubated for 24 hrs by liquid scintillation counting assay; assay type: functional, cell-based; how it was run: as §2
HUVEC [7] = assay: Antiangiogenic activity in HUVEC exposed to human HeLa cells derived conditioned media assessed as inhibition of hypoxia-induced cell migration at 100 nM incubated for 4 hrs by H and E staining based inverted phase contrast microscopy; assay type: functional; how it was run: as §2
Mus musculus [8] = assay: Suppression of hypoxia-mediated retinal neovascularization in mouse model of oxygen-induced retinopathy assessed as reduction in retinal neovascular tufts at 100 nM dosed via intravitreal route relative to SH-1242; assay type: functional, organism-based; how it was run: as §1
[9] = molecular target: T1, Hypoxia-inducible factor 1-alpha; assay: Induction of HIF-1alpha destabilization in human HCT116 cells under hypoxic conditions at 100 nM by Western blot method
Target sequence in this assay (Q16665 whole entry, looked up): as the sequence (Q16665 whole entry) above

[10] = molecular target: T1, Hypoxia-inducible factor 1-alpha; assay: Induction of HIF-1alpha destabilization in human HCT116 cells under hypoxic conditions assessed as reduction in hypoxia-induced VEGF production at 100 nM by ELISA
Target sequence in this assay (Q16665 whole entry, looked up): as the sequence (Q16665 whole entry) above

Homo sapiens [11] = organism: Homo sapiens; assay: Antiangiogenic activity in HRMEC exposed to human RPE cells derived conditioned media assessed as inhibition of hypoxia-induced cell migration at 100 nM incubated for 4 hrs by H and E staining based inverted phase contrast microscopy; assay type: functional; how it was run: as §2
Homo sapiens [12] = organism: Homo sapiens; assay: Antiangiogenic activity in HRMEC exposed to human RPE cells derived conditioned media assessed as inhibition of hypoxia-induced [3H]-thymidine incorporation at 100 nM incubated for 24 hrs by liquid scintillation counting assay; assay type: functional; how it was run: as §2
Homo sapiens [13] = organism: Homo sapiens; assay: Antiangiogenic activity in HRMEC exposed to human RPE cells derived conditioned media assessed as inhibition of hypoxia-induced tube formation at 100 nM incubated for 20 hrs; assay type: functional; how it was run: as §2
[14] = molecular target: T1, Hypoxia-inducible factor 1-alpha; assay: Inhibition of HIF-1alpha in human A549 cell lysates assessed as reduction in Hsp90 and HIF-1alpha interaction at 1.25 uM in presence of ATP for 30 mins at 37 degC by immunoprecipitation and immunoblotting assay
How it was run: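 Lysate from A549 cells exposed to 100 μM CoCl2 for 5 h, incubated with compound ± 20 mM ATP for 30 min at 37 °C. HIF-1α immunoprecipitated overnight at 4 °C, then protein G-agarose 2 h at 4 °C. Complex boiled in Laemmli buffer, run on 6% SDS-PAGE, blotted for HSP90.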
Target sequence in this assay (Q16665 whole entry, looked up): as the sequence (Q16665 whole entry) above

[15] = molecular target: T1, Hypoxia-inducible factor 1-alpha; assay: Induction of HIF-1alpha destabilization in human HCT116 cells under hypoxic conditions assessed as reduction in hypoxia-induced VEGFA mRNA expression at 100 nM
Target sequence in this assay (Q16665 whole entry, looked up): as the sequence (Q16665 whole entry) above

| IC50 [1] [nM] | Compound | further results |
| --- | --- | --- |
| 1440 | COc1c(C(=O)Cc2cccc(O)c2)ccc2c1C=CC(C)(C)O2 | – |
| 880 | COc1c(C(=O)Cc2ccccc2)ccc2c1C=CC(C)(C)O2 | – |
| 1270 | COc1c(C(=O)Cc2ccc(F)c(F)c2)ccc2c1C=CC(C)(C)O2 | – |
| 360 | COc1c(C(=O)Cc2cccc(F)c2)ccc2c1C=CC(C)(C)O2 | – |
| 1020 | COc1c(C(=O)Cc2ccc(F)cc2)ccc2c1C=CC(C)(C)O2 | – |
| 3410 | COc1c(C(=O)Cc2ccc3c(c2)OCO3)ccc2c1C=CC(C)(C)O2 | – |
| 2150 | COc1ccc(CC(=O)c2ccc3c(c2OC)C=CC(C)(C)O3)cc1OC | Activity (Mus musculus [3]): Active; Activity (Mus musculus [2]): Active |
| 100 | COc1c(C(=O)Cc2ccccc2F)ccc2c1C=CC(C)(C)O2 | – |
| 820 | COc1cccc(CC(=O)c2ccc3c(c2OC)C=CC(C)(C)O3)c1 | – |
| 6210 | COc1ccc(CC(=O)c2ccc3c(c2OC)C=CC(C)(C)O3)cc1 | – |
| 2880 | COc1c(C(=O)Cc2ccc(Cl)c(Cl)c2)ccc2c1C=CC(C)(C)O2 | – |
| 790 | COc1c(C(=O)Cc2ccc(O)cc2)ccc2c1C=CC(C)(C)O2 | – |
| 1330 | COc1c(C(=O)Cc2ccc3c(c2)OCCO3)ccc2c1C=CC(C)(C)O2 | – |

Further lines, the molecule ahead of its results:

| Compound | IC50 [1] [nM] | further results |
| --- | --- | --- |
| COc1ccc(CC(OC(C)=O)c2ccc3c(c2OC)C=CC(C)(C)O3)cc1OC (stereo unspecified) | 3040 | – |
| COc1ccc([C@H](C)C(=O)c2ccc(NCc3ccc(C#N)cc3)cc2OC)cc1OC | – | Activity (Mus musculus [2]): Active |
| COc1ccc(C(F)C(=O)c2ccc3c(c2OC)C=CC(C)(C)O3)cc1OC (stereo unspecified) | 6350 | – |
| COc1ccc(C(=O)C(C)c2ccc(OC)c(OC)c2)c(OC)c1 (racemic) | > 15000 | – |
| COc1ccc(C(C)C(=O)c2ccc(N3CCCCC3)cc2OC)cc1OC (racemic) | – | Activity (Mus musculus [3]): Active; Activity (Mus musculus [2]): Active; fold change (FC) [4]: 93; Activity (HUVEC [5]): Active; Activity (HUVEC [6]): Active; Activity (HUVEC [7]): Active |
| COc1ccc(C(Cc2ccccc2)C(=O)c2ccc3c(c2OC)C=CC(C)(C)O3)cc1OC (stereo unspecified) | 12000 | – |
| COc1ccc(C(C)C(=O)c2ccc(N3CCCC3)cc2)cc1OC (racemic) | 2610 | – |
| COc1ccc(N(C)C(=O)c2ccc3c(c2OC)C=CC(C)(C)O3)cc1OC | 3150 | – |
| COc1ccc(CC(O)c2ccc3c(c2OC)C=CC(C)(C)O3)cc1OC (stereo unspecified) | 8880 | – |
| COc1ccc(C(C)C(=O)c2ccc(O)cc2OC)cc1OC (racemic) | > 15000 | – |
| COc1c(C(=O)Cc2ccccc2O)ccc2c1C=CC(C)(C)O2 | 940 | – |
| COc1ccccc1CC(=O)c1ccc2c(c1OC)C=CC(C)(C)O2 | 3210 | – |
| COc1ccc(C(C)C(=O)c2ccc(NCc3ccc(C#N)cc3)cc2OC)cc1OC (racemic) | – | Activity (Mus musculus [8]): Active; Activity [9]: Active; Activity [10]: Active; Activity (Homo sapiens [11]): Active; Activity (Homo sapiens [12]): Active; fold change (FC) [4]: 17; Activity (HUVEC [5]): Active; Activity (HUVEC [6]): Active; Activity (Homo sapiens [13]): Active; Activity (HUVEC [7]): Active; inhibition [14]: Active; Activity [15]: Active |
| COc1ccc(NC(=O)c2ccc3c(c2OC)C=CC(C)(C)O3)cc1OC | 2040 | – |
| C=CCC(C(=O)c1ccc2c(c1OC)C=CC(C)(C)O2)c1ccc(OC)c(OC)c1 (stereo unspecified) | 8450 | – |
| COc1ccc([C@@H](C)C(=O)c2ccc(NCc3ccc(C#N)cc3)cc2OC)cc1OC | – | Activity (Mus musculus [2]): Active |
| COc1ccc(N(Cc2ccccc2)C(=O)c2ccc3c(c2OC)C=CC(C)(C)O3)cc1OC | 10800 | – |
| COc1ccc(C(C)C(=O)c2ccc3c(c2OC)C=CC(C)(C)O3)cc1OC (racemic) | 1360 | – |
| CCN(C(=O)c1ccc2c(c1OC)C=CC(C)(C)O2)c1ccc(OC)c(OC)c1 | 5250 | – |
| COc1ccc(C(C)C(=O)c2ccc(N(C)C)cc2OC)cc1OC (racemic) | > 15000 | – |
